S100A4 MyoIIA = inhibitors of S100A4-myosin IIA peptide binding, primary screen, biochemical, fluorescence polarization, TAMRA-MyoIIA peptide; inhibition, % at 10.7 µM; 360,000 tested, 0.14% active; AID 652163, 2013; Protein S100-A4 (Homo sapiens), P26447;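 active = mean inhibition of at least 70% across replicates, with every replicate also reaching that level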
Target sequence (P26447 whole entry, looked up): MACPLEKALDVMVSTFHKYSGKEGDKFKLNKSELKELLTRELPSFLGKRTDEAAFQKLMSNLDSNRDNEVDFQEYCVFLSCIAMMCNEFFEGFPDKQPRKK
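Material: S100A4 monomer (human). Medium: Calcium-containing HEPES buffer, pH 7.2. Probe or stimulus: labelled myosin peptide probe, 5 nM. Compound dosing: one concentration per compound. Timing: polarization read 5 min after assay mix addition, stable 5–60 min. Benchmarks: DMSO as neutral control, TFP as positive control.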
ERAP1 HTS inh = human ERAP1 aminopeptidase inhibitors, primary screen, biochemical, single point, plate reader; recombinant ERAP1, Leu-AMC fluorescence, 60 min; inhibition, % at 10.7 µM; 340,000 tested, 0.15% active; AID 652197, 2013;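 active = mean replicate inhibition of at least 30%, or all replicates individually reaching that 30% level; inactive = mean below 30% and not every replicate reaching it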;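 also: 0% = neutral control wells and 100% = L-leucinethiol positive control wells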
Ecoli rRNA inh = reduced GFP signal of wild-type E. coli, primary screen, bacterial rRNA inhibitor project, GFP/RFP fluorescence, OD600, single point | E. coli WT GFP vs humanized-ribosome RFP mutants, 24 h; hits give low values; DMSO median 0, no signal -100 | GFP signal change (wild-type ribosome), % (no concentration beside the values) | 350,000 tested, 1.6% active | AID 720706, 2013;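 active = significant combined selectivity score with lowered wild-type GFP, culture density cut under 30%, mutant RFP and density less affected; inactive = any of these conditions unmet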
MLL AF4-AF9 inh = inhibitors of AF4 peptide binding to AF9, primary screen, biochemical, AlphaScreen, biotin-AF4 peptide, FLAG-AF9, single point; Protein AF-9 (Homo sapiens), P42568; inhibition, % at 10 µM; 350,000 tested, 0.47% active; AID 651704, 2012;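 active = every replicate reaching a set inhibition limit, whatever the replicate mean, cut at about 25% in these data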;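 also: 0% = plate neutral control median and 100% = total signal loss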
E-sel inducer = E-selectin induction in HUVECs, primary screen, imaging, HUVEC, immunofluorescence imaging, single point; P16581; normalized: neutral wells 0, TNF-alpha wells 100; activation, % at 7.58 µM; 260,000 tested, 0.37% active;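 active = mean E-selectin-positive cell signal at least 10% of the positive control, reached in at least 60% of replicates, without over 20% cell loss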
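material = human umbilical vein endothelial cells (HUVEC), E-selectin induction | quantity = 3,000 cells/well | medium = EGM-2 growth medium on 0.1% gelatin-coated wells | technique = immunofluorescence imaging | read-out basis = % PE-positive cells | control set = TNF-alpha positive control, DMSO neutral control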
SIRT5 inh = SIRT5 desuccinylase inhibitors, primary screen, biochemical, fluorescence imaging, single point, set 5; NAD-dependent protein deacylase sirtuin-5, mitochondrial (Homo sapiens), Q9NXA8; Purified SirT5, succinyl-peptide AMC, trypsin-coupled fluorescence; inhibition, % at 15 µM; 330,000 tested, 1.1% active; AID 652115, 2013; in the data active = inhibition above about 15%
Target sequence (Q9NXA8 whole entry, looked up): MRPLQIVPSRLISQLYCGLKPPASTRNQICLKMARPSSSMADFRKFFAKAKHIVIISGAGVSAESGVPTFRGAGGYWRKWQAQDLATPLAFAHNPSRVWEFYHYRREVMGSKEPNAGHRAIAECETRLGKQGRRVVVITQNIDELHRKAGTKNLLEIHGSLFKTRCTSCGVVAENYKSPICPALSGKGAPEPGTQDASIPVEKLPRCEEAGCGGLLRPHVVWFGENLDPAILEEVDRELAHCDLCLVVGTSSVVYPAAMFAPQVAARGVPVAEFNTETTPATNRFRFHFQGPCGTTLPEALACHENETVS
The depositor's hits bear a star; ? = inconclusive; / = no result shown. Sampled rows, rich in hits. Any-hit rate of the full collection: about 3.4%.

SMILES | S100A4 MyoIIA | ERAP1 HTS inh | Ecoli rRNA inh | MLL AF4-AF9 inh | E-sel inducer | SIRT5 inh
COc1cccc(NC(=O)N(C)C[C@@H]2Oc3cc(-c4ccccc4F)ccc3S(=O)(=O)N([C@@H](C)CO)C[C@@H]2C)c1 | -4 | 8 | -6 | 0 | / | 4
O=C(C[n+]1cc(-c2ccc(Cl)cc2)n2c1CCCCC2)c1ccccc1 | 4 | 5 | -51* | -1 | 0 | -2
C[C@H]1CN([C@@H](C)CO)S(=O)(=O)c2ccc(C#CC(C)(C)O)cc2O[C@@H]1CN(C)Cc1ccc(F)cc1 | -2 | 4 | -22 | -3 | 0 | 16*
CCN(CC)c1ccc(/C=N/N2CCN(c3ccccc3OC)CC2)cc1 | -6 | 1 | -5 | 30* | / | -4
O=C1CCC/C(=N\NC(=O)c2ccc(CSc3cccc4cccnc34)cc2)C1 | -5 | 2 | -21* | 0 | / | -3
CC1(C)OC2CC3C4CC(F)C5=CC(=O)C=CC5(C)C4(F)C(O)CC3(C)C2(C(=O)CO)O1 (centres undefined) | -1 | 0 | 6 | -1 | 0 | 17*
O=C(Nc1ccc(OC(F)(F)F)cc1)Oc1ccccc1N1CCCCC1 | -4 | -2 | -50* | -8 | / | -2
COc1ccc(NC(=O)Nc2ccc3c(c2)C(=O)N([C@@H](C)CO)C[C@@H](C)[C@H](CN(C)S(=O)(=O)c2cn(C)cn2)OCCCC[C@H](C)O3)cc1 | / | / | -2 | / | 0 | /
C[C@@H]1CN([C@@H](C)CO)S(=O)(=O)c2ccc(C#CC3(O)CCCC3)cc2O[C@H]1CN(C)C(=O)c1cccnc1 | -13 | 1 | 3 | -1 | / | -3
CC/C(=C\C1CCCCC1)C(NP(=O)(c1ccccc1)c1ccccc1)c1ccccc1 (centres undefined) | 0 | -2 | -3 | 3 | 0 | 22*
Cc1cccc(Nc2nc(N)c([N+](=O)[O-])c(N3CCOCC3)n2)c1 | -3 | 7 | -24* | 13 | / | 4
Cc1ccc(S(=O)(=O)N(C)C[C@@H]2Oc3cc(C4=CCCC4)ccc3S(=O)(=O)N([C@@H](C)CO)C[C@H]2C)cc1 | ? | 0 | 0 | 1 | 0 | 5
Cc1noc(C)c1S(=O)(=O)Nc1ccc2c(c1)C(=O)N([C@@H](C)CO)C[C@@H](C)[C@@H](CN(C)Cc1ccc(-c3ccccc3)cc1)O2 | -3 | 2 | -8 | 10 | 0 | 7
C[C@@H]1CN([C@@H](C)CO)C(=O)Cc2cc(NC(=O)Cc3cn(C)c4ccccc34)ccc2O[C@@H]1CN(C)Cc1ccc(-c2ccccc2)cc1 | -2 | -1 | 2 | 1 | 1 | 15*
Cc1ccc(S(=O)(=O)Nc2c(C)cc([N+](=O)[O-])cc2C)cc1 | 1 | 1 | -22* | 1 | 0 | -1
COCCn1c(SCC(=O)N2CCCC2)nnc1-c1ccco1 | -2 | -1 | 9 | 28* | 0 | -1
C[C@H]1CN([C@@H](C)CO)C(=O)c2cc(NS(=O)(=O)c3cccs3)ccc2O[C@H]1CN(C)S(=O)(=O)c1ccc(F)cc1 | 1 | 2 | 0 | 3 | 0 | -1
COc1ccccc1/C=C1\SC(=S)N(CCC(=O)Nc2ccc(C(=O)O)c(O)c2)C1=O | 2 | -39 | -33 | 26* | 0 | 46*
O=C(CC(O)(c1ccccc1)C(F)(F)C(F)F)c1cccs1 (centres undefined) | -7 | 3 | -31 | / | / | -1
CC(C)C(=O)Nc1ccc2c(c1)C(=O)N(C)[C@@H]1CC[C@H](CC(=O)NCCCN(C)C)O[C@H]1CO2 | -5 | -1 | 4 | -10 | 0 | -1
O=C(Nc1ccc(F)cc1)N[C@@H]1CC[C@@H](CCNC(=O)c2ccccc2F)O[C@@H]1CO | -45 | -4 | -1 | -2 | -1 | -3
C=CC#CC1(O)CC(C)[N+](C)(C)CC1C (centres undefined) | 2 | 106* | 17 | -7 | / | /

Screening data: PubChem BioAssay, Broad Institute
